Assay results: ChEMBL document CHEMBL3525925, “In vitro studies on the oxidative metabolism of 20(s)-ginsenoside Rh2 in human, monkey, dog, rat, and mouse liver microsomes, and human liver s9” (Drug Metab Dispos, 2012)

Legend:
Liver cytosol [1] = test: Drug metabolism in human liver cytosol assessed as 26-carboxy,20(S)-Ginsenoside Rh2 formation at 10 uM by LC/MS analysis in presence of 50 uM 4-methylpyrazole alcohol dehydrogenase inhibitor; assay type: ADME
Method in brief: (§1)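 Pooled human liver cytosol (1 mg/ml) with 2 mM NAD+ and inhibitor in 100 mM potassium phosphate pH 7.4; inhibitors given from DMSO, 0.1% v/v final. After 15 min preincubation at 37°C, started with 10 μM M1-1 or 26-aldehyde-Rh2. Run 60 min, stopped with ice-cold acetonitrile. Duplicates, uninhibited controls; M2-3 acid measured by LC/MSn.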

Liver cytosol [2] = test: Drug metabolism in human liver cytosol assessed as 26-carboxy,20(S)-Ginsenoside Rh2 formation at 10 uM by LC/MS analysis in presence of 50 uM disulfiram aldehyde dehydrogenase inhibitor; assay type: ADME; method in brief: as §1
Liver cytosol [3] = test: Drug metabolism in human liver cytosol assessed as 26-carboxy,20(S)-Ginsenoside Rh2 formation at 10 uM by LC/MS analysis in presence of 100 uM raloxifene aldehyde oxidase inhibitor; assay type: ADME; conditions: in the assay text read “100 nM raloxifene” for “100 uM raloxifene”; method in brief: as §1
Liver microsome [4] = test: Drug level in Sprague-Dawley rat liver microsomes treated with 10 uM 20(S)-ginsenoside Rh2 for 60 mins by MS2 spectra; assay type: ADME; conditions: 1 h
Method in brief: (§2)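 Rh2 at 10 μM final (from methanol stock; 0.1% v/v methanol final) in 100 mM potassium phosphate pH 7.4 with 2 mM NADPH, open-to-air tubes at 37°C. 3 min preincubation, then started with liver microsomes or S9 at 1 mg/ml protein. Incubated 60 min, stopped with equal volume ice-cold acetonitrile. Controls lacked NADPH; duplicates. Metabolites detected by LC/ion-trap MSn.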

Liver microsome [5] = test: Drug level in human liver microsomes treated with 10 uM 20(S)-ginsenoside Rh2 for 60 mins by MS2 spectra; assay type: ADME; conditions: 1 h; method in brief: as §2
Liver [6] = test: Drug level in human liver S9 fraction treated with 10 uM 20(S)-ginsenoside Rh2 for 60 mins by MS2 spectra; assay type: ADME, subcellular; conditions: s9, 1 h; method in brief: as §2
Liver microsome [7] = test: Retention time in human liver microsomes treated with 10 uM 20(S)-ginsenoside Rh2 by MS2 spectra; assay type: ADME
Method in brief: (§3)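 Samples: incubation mixed with equal volume methanol, centrifuged at 14,000g for 5 min, dried under nitrogen at 40°C, reconstituted. Separated on Eclipse XDB-C18 (4.6 × 150 mm, 5 μm) at 0.5 ml/min. Gradient: 0.1% formic acid in methanol against 0.1% formic acid in 5 mM ammonium acetate, 70% to 100% organic over 17 min. Ion-trap MSn detection.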

Liver [8] = test: Drug level in CD-1 mouse liver microsomes treated with 10 uM 20(S)-ginsenoside Rh2 for 60 mins by MS2 spectra; assay type: ADME; conditions: 1 h; method in brief: as §2
Liver microsome [9] = test: Drug level in beagle dog liver microsomes treated with 10 uM 20(S)-ginsenoside Rh2 for 60 mins by MS2 spectra; assay type: ADME, Canis lupus familiaris; conditions: 1 h; method in brief: as §2
Cytochrome P450 3A4 = Cytochrome P450 3A4 (Homo sapiens, UniProt P08684); test: Drug level in human recombinant CYP3A4 treated with 10 uM 20(S)-ginsenoside Rh2 for 60 mins by MS2 spectra; assay type: ADME; conditions: recombinant enzyme, 1 h
Chain of Cytochrome P450 3A4 (P08684 whole entry): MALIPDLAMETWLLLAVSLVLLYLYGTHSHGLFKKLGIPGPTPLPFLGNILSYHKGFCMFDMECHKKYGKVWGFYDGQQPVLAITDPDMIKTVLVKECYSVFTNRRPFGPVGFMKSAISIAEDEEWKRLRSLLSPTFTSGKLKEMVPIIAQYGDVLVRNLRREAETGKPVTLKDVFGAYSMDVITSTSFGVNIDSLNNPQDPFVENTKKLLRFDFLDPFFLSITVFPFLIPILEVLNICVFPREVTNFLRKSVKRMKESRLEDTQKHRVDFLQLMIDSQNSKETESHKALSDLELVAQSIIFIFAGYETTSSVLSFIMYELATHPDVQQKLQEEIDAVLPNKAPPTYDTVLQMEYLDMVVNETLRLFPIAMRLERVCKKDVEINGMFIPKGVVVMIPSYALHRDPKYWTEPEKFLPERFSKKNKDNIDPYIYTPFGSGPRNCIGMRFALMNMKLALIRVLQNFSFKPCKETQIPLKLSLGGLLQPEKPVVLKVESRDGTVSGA
Method in brief: (§4)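 Recombinant human P450 (50 nM) with 10 μM Rh2 under the microsomal conditions: 100 mM potassium phosphate pH 7.4, 2 mM NADPH, 37°C for 60 min. Stopped with equal volume ice-cold acetonitrile. Run in duplicate; products analysed by LC/ion-trap MSn.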

Cytochrome P450 3A5 = Cytochrome P450 3A5 (Homo sapiens, UniProt P20815); test: Drug level in human recombinant CYP3A5 treated with 10 uM 20(S)-ginsenoside Rh2 for 60 mins by MS2 spectra; assay type: ADME; conditions: recombinant enzyme, 1 h; method in brief: as §4
Chain of Cytochrome P450 3A5 (P20815 whole entry): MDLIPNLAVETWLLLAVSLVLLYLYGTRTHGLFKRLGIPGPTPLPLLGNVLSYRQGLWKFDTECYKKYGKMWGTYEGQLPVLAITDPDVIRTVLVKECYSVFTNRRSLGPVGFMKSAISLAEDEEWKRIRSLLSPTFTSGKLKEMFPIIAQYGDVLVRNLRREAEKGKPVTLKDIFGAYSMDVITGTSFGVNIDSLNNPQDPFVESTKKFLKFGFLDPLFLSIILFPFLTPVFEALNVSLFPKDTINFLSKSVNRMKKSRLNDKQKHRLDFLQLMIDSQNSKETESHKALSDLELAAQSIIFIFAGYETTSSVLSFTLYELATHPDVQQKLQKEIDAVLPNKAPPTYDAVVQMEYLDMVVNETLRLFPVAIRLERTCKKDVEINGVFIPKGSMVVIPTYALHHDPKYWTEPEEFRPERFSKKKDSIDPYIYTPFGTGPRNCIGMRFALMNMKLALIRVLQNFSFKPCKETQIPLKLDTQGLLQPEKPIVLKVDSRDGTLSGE

Liver [10] = test: Retention time in human liver S9 fraction treated with 10 uM 20(S)-ginsenoside Rh2 by MS2 spectra; assay type: ADME, subcellular; method in brief: as §3
[11] = Drug level in cynomolgus monkey liver microsomes treated with 10 uM 20(S)-ginsenoside Rh2 for 60 mins by MS2 spectra; assay type: ADME, Macaca fascicularis; conditions: 1 h; method in brief: as §2
[12] = Retention time in cynomolgus monkey liver microsomes treated with 10 uM 20(S)-ginsenoside Rh2 by MS2 spectra; assay type: ADME, Macaca fascicularis; method in brief: as §3

| SMILES | Drug metabolism (Liver cytosol [1]) | Drug metabolism (Liver cytosol [2]) | Drug metabolism (Liver cytosol [3]) | Drug metabolism (Liver microsome [4]) | Drug metabolism (Liver microsome [5]) | Drug metabolism (Liver [6]) | Retention_time (Liver microsome [7]) [min] | Drug metabolism (Liver [8]) | Drug metabolism (Liver microsome [9]) | Drug metabolism (Cytochrome P450 3A4) | Drug metabolism (Cytochrome P450 3A5) | Retention_time (Liver [10]) [min] | Drug metabolism [11] | Retention_time [12] [min] |
| --- | --- | --- | --- | --- | --- | --- | --- | --- | --- | --- | --- | --- | --- | --- |
| C/C(C=O)=C\CC[C@](C)(O)[C@H]1CC[C@]2(C)[C@@H]1[C@H](O)C[C@@H]1[C@@]3(C)CC[C@H](O[C@@H]4O[C@H](CO)[C@@H](O)[C@H](O)[C@H]4O)C(C)(C)[C@@H]3CC[C@]12C | metabolite_not_detected | metabolite_not_detected | metabolite_not_detected |  |  |  |  |  |  |  |  |  |  |  |
| C/C(=C\CC[C@](C)(O)[C@H]1CC[C@]2(C)[C@@H]1[C@H](O)C[C@@H]1[C@@]3(C)CC[C@H](O[C@@H]4O[C@H](CO)[C@@H](O)[C@H](O)[C@H]4O)C(C)(C)[C@@H]3CC[C@]12C)CO | metabolite_not_detected | metabolite_not_detected | metabolite_not_detected | metabolite_detected | metabolite_detected | metabolite_detected | 16.7 | metabolite_detected | metabolite_detected | metabolite_detected | metabolite_detected | 16.7 | metabolite_detected |  |
| CC(C)(O)C(CC[C@](C)(O)[C@H]1CC[C@]2(C)[C@@H]1[C@H](O)C[C@@H]1[C@@]3(C)CC[C@H](O[C@@H]4O[C@H](CO)[C@@H](O)[C@H](O)[C@H]4O)C(C)(C)[C@@H]3CC[C@]12C)SC[C@H](NC(=O)CC[C@H](N)C(=O)O)C(=O)NCC(=O)O (stereo not given in full) |  |  |  | metabolite_not_detected | metabolite_not_detected | metabolite_not_detected |  | metabolite_not_detected | metabolite_not_detected | metabolite_not_detected | metabolite_not_detected |  | metabolite_detected | 10.6 |
| C/C(=C/CC[C@](C)(O)[C@H]1CC[C@]2(C)[C@@H]1[C@H](O)C[C@@H]1[C@@]3(C)CC[C@H](O[C@@H]4O[C@H](CO)[C@@H](O)[C@H](O)[C@H]4O)C(C)(C)[C@@H]3CC[C@]12C)C(=O)O |  |  |  | metabolite_detected | metabolite_detected | metabolite_detected | 13.2 | metabolite_detected | metabolite_not_detected | metabolite_detected | metabolite_not_detected | 13.2 | metabolite_detected |  |
| CC1(C)O[C@H]1CC[C@](C)(O)[C@H]1CC[C@]2(C)[C@@H]1[C@H](O)C[C@@H]1[C@@]3(C)CC[C@H](O[C@@H]4O[C@H](CO)[C@@H](O)[C@H](O)[C@H]4O)C(C)(C)[C@@H]3CC[C@]12C |  |  |  | metabolite_detected | metabolite_detected | metabolite_detected | 20 | metabolite_detected | metabolite_detected | metabolite_detected | metabolite_not_detected | 20 | metabolite_detected |  |
| CC(O)(CO)[C@H]1CC[C@@](C)([C@H]2CC[C@]3(C)[C@@H]2[C@H](O)C[C@@H]2[C@@]4(C)CC[C@H](O[C@@H]5O[C@H](CO)[C@@H](O)[C@H](O)[C@H]5O)C(C)(C)[C@@H]4CC[C@]23C)O1 (stereo not given in full) |  |  |  | metabolite_detected | metabolite_detected | metabolite_detected | 16.7 | metabolite_detected | metabolite_not_detected | metabolite_detected | metabolite_not_detected | 16.7 | metabolite_detected |  |
| CC(C)(O)[C@H]1CC[C@@](C)([C@H]2CC[C@]3(C)[C@@H]2[C@H](O)C[C@@H]2[C@@]4(C)CC[C@H](O[C@@H]5O[C@H](CO)[C@@H](O)[C@H](O)[C@H]5O)C(C)(C)[C@@H]4CC[C@]23C)O1 |  |  |  | metabolite_detected | metabolite_detected | metabolite_detected | 20.2 | metabolite_detected | metabolite_detected | metabolite_detected | metabolite_not_detected | 20.2 | metabolite_detected |  |
| CC1(C)[C@@H](O[C@@H]2O[C@H](CO)[C@@H](O)[C@H](O)[C@H]2O)CC[C@]2(C)[C@H]3C[C@@H](O)[C@@H]4[C@@H]([C@@](C)(O)CCC=C(CO)CO)CC[C@@]4(C)[C@]3(C)CC[C@@H]12 |  |  |  | metabolite_detected | metabolite_detected | metabolite_detected | 12.2 | metabolite_detected | metabolite_detected | metabolite_detected | metabolite_not_detected | 12.2 | metabolite_detected |  |
